From PMC5673027 (International Journal of Oncology, 2017)
“Also recorded” adds a separate entry of the source.

Experiments:
[1] = biological target: CDK1/cyclin B1 (Homo sapiens, UniProt P06493); assay: In vitro CDK1 kinase assay; type: biochemical; settings: for inhibition of CDK1 enzyme activity: quantification of band intensities, Fig. 1C/D, H1 histones; for effect on CDK1 enzyme activity (in words): in vitro kinase assay, H1 histone phosphorylation
In short: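 Purified CDK1/cyclin B1 complex in kit reaction buffer, pre-incubated with test compound at various concentrations for 10 min at room temperature. Phosphorylation run with 15 µM ATP, 2 µCi [γ-32P]ATP and 5 µg H1 histone at 30°C for 20 min, then stopped with 20 mM EDTA (final). Products resolved by 10% SDS-PAGE and autoradiographed; bands quantified as percent of control. Done 3–6 independent times.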

[2] = biological target: T1, CDK2/cyclin A2 (Homo sapiens, UniProt P24941); assay: In vitro CDK2 kinase assay; type: biochemical; settings: for effect on CDK2 enzyme activity (in words): 0.5 mM (Fig. 7), pre-incubated 10 min, H1 histones
In short: (§1)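 Kinases were purified CDK2/cyclin A2, CDK4/cyclin D1 and CDK6/cyclin D1, each pre-incubated with test compound for 10 min at room temperature, mostly at 0.5 mM, with some dose series. Reaction used 15 µM ATP, 2 µCi [γ-32P]ATP and 5 µg protein substrate (H1 histone for CDK2) at 30°C for 20 min, stopped with 20 mM EDTA. Read by SDS-PAGE autoradiography, bands expressed as percent of control.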

[3] = biological target: CDK4/cyclin D1 (Homo sapiens, UniProt P11802); assay: In vitro CDK4 kinase assay; type: biochemical; settings: for effect on CDK4 enzyme activity (in words): 0.5 mM (Fig. 7E, F), Rb substrate
Chain of CDK4/cyclin D1 (P11802 whole entry): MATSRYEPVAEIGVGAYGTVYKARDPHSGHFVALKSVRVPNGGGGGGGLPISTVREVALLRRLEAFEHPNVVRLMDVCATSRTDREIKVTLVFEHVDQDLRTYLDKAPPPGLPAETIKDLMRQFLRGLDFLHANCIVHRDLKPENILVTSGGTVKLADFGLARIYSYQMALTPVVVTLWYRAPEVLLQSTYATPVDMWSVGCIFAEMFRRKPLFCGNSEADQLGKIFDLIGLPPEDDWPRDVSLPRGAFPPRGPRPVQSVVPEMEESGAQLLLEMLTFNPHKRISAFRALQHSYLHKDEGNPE
Chain of CDK4/cyclin D1 (P24385 whole entry partner): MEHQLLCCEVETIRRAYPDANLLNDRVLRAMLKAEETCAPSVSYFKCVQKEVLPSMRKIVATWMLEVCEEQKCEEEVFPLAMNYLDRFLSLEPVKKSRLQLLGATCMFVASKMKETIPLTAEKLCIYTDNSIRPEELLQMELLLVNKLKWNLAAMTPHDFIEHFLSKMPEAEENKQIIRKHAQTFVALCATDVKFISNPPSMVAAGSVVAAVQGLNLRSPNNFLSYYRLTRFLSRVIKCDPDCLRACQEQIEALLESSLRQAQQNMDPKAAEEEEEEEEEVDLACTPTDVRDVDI
In short: as §1

[4] = biological target: CDK6/cyclin D1 (Homo sapiens, UniProt Q00534); assay: In vitro CDK6 kinase assay; type: biochemical; settings: for effect on CDK6 enzyme activity (in words): 0.5 mM (Fig. 7G, H), Rb substrate; for inhibition at 500 µM: read-out: inhibition of CDK6 activity
Chain of CDK6/cyclin D1 (Q00534 whole entry): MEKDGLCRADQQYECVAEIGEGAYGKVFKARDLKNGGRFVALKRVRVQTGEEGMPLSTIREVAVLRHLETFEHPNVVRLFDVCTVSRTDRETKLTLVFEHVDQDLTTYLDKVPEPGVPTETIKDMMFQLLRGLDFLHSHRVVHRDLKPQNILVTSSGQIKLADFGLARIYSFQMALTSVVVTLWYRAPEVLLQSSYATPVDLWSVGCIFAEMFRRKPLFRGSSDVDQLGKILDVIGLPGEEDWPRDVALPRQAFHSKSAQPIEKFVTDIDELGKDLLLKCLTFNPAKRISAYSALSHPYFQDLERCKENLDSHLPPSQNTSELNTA
Chain of CDK6/cyclin D1 (P24385 whole entry partner): as the sequence (P24385 whole entry partner) above
In short: as §1

[5] = MTT cytotoxicity assay; type: cell-based, human; settings: human, HCT-116 colorectal carcinoma cells
In short: (§2)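 HCT-116 cells kept in McCoy's 5A with 10% FBS, seeded overnight at 20,000 cells/well, then exposed to test compounds at various concentrations for 72 h. Viability read by MTT. IC50 taken from the concentration series. Experiments repeated 3–6 times independently.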

[6] = system: HCT-116 cells; assay: MTT cytotoxicity assay; type: cell-based, human; settings: Homo sapiens, HCT-116, 72 h, read-out: MTT assay HCT-116 72 h (IC50)
In short: as §2

[7] = biological target: cellular CDK1 in HCT-116 cells (Homo sapiens, UniProt P06493); assay: Acetylation of cellular CDK1 in HCT-116 cells; type: cell-based; settings: 0.25–2.5 mM, 12 h
Chain of cellular CDK1 in HCT-116 cells (P06493 whole entry): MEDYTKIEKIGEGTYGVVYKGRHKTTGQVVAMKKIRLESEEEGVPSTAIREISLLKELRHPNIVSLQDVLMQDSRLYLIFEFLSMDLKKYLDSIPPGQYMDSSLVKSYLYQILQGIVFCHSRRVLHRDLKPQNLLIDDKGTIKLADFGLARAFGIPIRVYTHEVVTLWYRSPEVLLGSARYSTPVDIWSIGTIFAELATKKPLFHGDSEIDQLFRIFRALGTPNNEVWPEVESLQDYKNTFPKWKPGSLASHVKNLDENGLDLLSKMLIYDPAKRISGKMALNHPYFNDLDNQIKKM

[8] = biological target: T1, CDK2/cyclin A2; settings: in vitro kinase assays; cited from earlier work
[9] = cited from earlier work
[10] = CDK1 IC50, Table III, purified CDK1 enzyme
[11] = CDK1 IC50, text, dose-dependent inhibition, Fig. 1E-H

Chain of CDK1/cyclin B1 (P14635 whole entry): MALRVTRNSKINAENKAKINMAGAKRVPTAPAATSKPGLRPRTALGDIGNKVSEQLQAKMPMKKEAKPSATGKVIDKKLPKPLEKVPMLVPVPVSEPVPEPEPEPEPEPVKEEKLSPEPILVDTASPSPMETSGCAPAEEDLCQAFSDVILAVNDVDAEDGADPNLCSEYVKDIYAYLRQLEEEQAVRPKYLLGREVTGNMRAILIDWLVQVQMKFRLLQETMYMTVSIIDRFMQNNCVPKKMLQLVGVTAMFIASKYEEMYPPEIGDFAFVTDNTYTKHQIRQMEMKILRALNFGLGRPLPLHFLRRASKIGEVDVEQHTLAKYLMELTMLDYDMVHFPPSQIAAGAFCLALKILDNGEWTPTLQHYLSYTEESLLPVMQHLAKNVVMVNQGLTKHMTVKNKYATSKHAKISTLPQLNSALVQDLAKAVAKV
Chain of CDK1/cyclin B1 (P06493 whole entry): as the sequence (P06493 whole entry) above

Row | inhibition of CDK1 enzyme activity [1] [%] | effect on CDK4 enzyme activity (in words) [3] | effect on CDK6 enzyme activity (in words) [4] | Structure (SMILES) | effect on CDK2 enzyme activity (in words) [2] | effect on CDK1 enzyme activity (in words) [1] | further results
1 | 25 | – | – | O=C(O)c1ccc(O)cc1O [2,4-DHBA, 2,4-dihydroxybenzoic acid] | – | – | –
2 | 22 | – | – | O=C(O)c1cc(O)ccc1O [2,5-DHBA, 2,5-dihydroxybenzoic acid] | – | – | –
3 | – | failed to inhibit | did not affect | O=C(O)c1ccccc1O [Salicylic acid, reference compound] | did not inhibit | do not inhibit; also recorded: failed to inhibit | effect on CDK2 enzyme activity (in words), previous study [8]: failed to inhibit; half-life ([9]; depending upon the dose): 4 to 6 h; conjugation with glycine to salicyluric acid ([9]; liver): 20–65%

Further lines, the compound ahead of its results:

Row | Structure (SMILES) | inhibition of CDK1 enzyme activity [1] [%] | effect on CDK4 enzyme activity (in words) [3] | effect on CDK6 enzyme activity (in words) [4] | effect on CDK2 enzyme activity (in words) [2] | effect on CDK1 enzyme activity (in words) [1] | further results
4 | O=C(O)c1cccc(O)c1O [2,3-DHBA, 2,3-dihydroxy-benzoic acid] | 55 | failed to inhibit; also recorded: either no or marginal effect | inhibited | did not inhibit; also recorded: either no or marginal effect | – | IC50 [1, 10]: 386 µM; IC50 [1, 11]: 386 µM; inhibition at 500 µM [4]: 28%; IC50 at 72 h [5]: ~1800 µM; IC50 [6]: 1780 µM
5 | O=C(O)c1c(O)cc(O)cc1O [2,4,6-THBA, 2,4,6-trihydroxybenzoic acid] | – | inhibited | inhibited | dose-dependent inhibition; also recorded: inhibited | inhibited | IC50 [1, 10]: 226 µM; IC50 [2]: ~300 µM; inhibition at 500 µM ([3]; read-out: inhibition of CDK4 activity): 45%; inhibition at 500 µM [4]: 40%; IC50 at 72 h [5]: 800 µM; IC50 [6]: 785 µM
6 | O=C(O)c1c(O)cccc1O [2,6-DHBA, 2,6-dihydroxybenzoic acid] | 65 | failed to inhibit; also recorded: either no or marginal effect | inhibited | did not inhibit; also recorded: either no or marginal effect | – | IC50 [1, 10]: 365 µM; IC50 [1, 11]: 365 µM; inhibition at 500 µM [4]: 37%; IC50 at 72 h [5]: 1900 µM; IC50 [6]: 1950 µM
7 | O=C(O)c1cc(O)c(O)c(O)c1 [3,4,5-THBA, gallic acid] | – | – | – | – | did not show any inhibitory effect; also recorded: failed to inhibit | –
8 | O=C(O)c1ccc(O)c(O)c1 [3,4-DHBA] | – | – | – | – | did not show any inhibition; also recorded: failed to inhibit | –
9 | O=C(O)c1cc(O)cc(O)c1 [3,5-DHBA] | – | – | – | – | failed to inhibit | –
10 | Nc1ccc(O)c(C(=O)O)c1 [5-aminosalicylic acid, reference compound] | – | – | – | – | did not show any inhibition | effect on CDK1 enzyme activity (in words) ([1]; listed as 5-amino-salicylic acid): failed to inhibit
11 | CC(=O)Oc1ccccc1C(=O)O [Aspirin] | – | failed to inhibit | did not affect | did not inhibit | do not inhibit; also recorded: failed to inhibit | acetylation of cellular CDK1 (in words) [7]: acetylated in aspirin treated samples in a dose-dependent fashion; effect on CDK2 enzyme activity (in words), previous study [8]: failed to inhibit; oral bioavailability [9]: 40–50%
12 | O=C(O)c1ccccc1 [benzoic acid, reference compound] | – | – | – | – | did not show any inhibition; also recorded: failed to inhibit | –
13 | CN1CC[C@H](c2c(O)cc(O)c3c(=O)cc(-c4ccccc4Cl)oc23)[C@H](O)C1 [flavopiridol, reference compound] | – | – | – | – | dose-dependently inhibited | –
